# Laboratory results: ChEMBL document CHEMBL1154975, “Selective inducible microsomal prostaglandin E(2) synthase-1 (mPGES-1) inhibitors derived from an oxicam template” (Bioorg Med Chem Lett, 2010)
# System: not listed separately
# Test: Aqueous solubility assessed as nitrogen content after 24 hrs
# Type: physicochemical
# Settings: not given
# Summary of the method: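 Test compound from 30 mM DMSO stock diluted into 50 mM sodium phosphate buffer at the indicated pH (final 2% DMSO). Shaken 24 h at room temperature (23–25 °C), vacuum filtered. Filtrate nitrogen measured by chemiluminescent nitrogen detection; concentration derived from nitrogen count in molecular formula, reported in µg/mL and µM.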
row,Compound,solubility at 24 h [µM]
1,O=C(Nc1ccc(-c2ccc(Cl)c(Cl)c2)cc1)C1=C(O)c2ccccc2S(=O)(=O)N1,< 3

# Target: T1, Prostaglandin G/H synthase 1 (Homo sapiens, UniProt P23219)
# T1 sequence (P23219 whole entry): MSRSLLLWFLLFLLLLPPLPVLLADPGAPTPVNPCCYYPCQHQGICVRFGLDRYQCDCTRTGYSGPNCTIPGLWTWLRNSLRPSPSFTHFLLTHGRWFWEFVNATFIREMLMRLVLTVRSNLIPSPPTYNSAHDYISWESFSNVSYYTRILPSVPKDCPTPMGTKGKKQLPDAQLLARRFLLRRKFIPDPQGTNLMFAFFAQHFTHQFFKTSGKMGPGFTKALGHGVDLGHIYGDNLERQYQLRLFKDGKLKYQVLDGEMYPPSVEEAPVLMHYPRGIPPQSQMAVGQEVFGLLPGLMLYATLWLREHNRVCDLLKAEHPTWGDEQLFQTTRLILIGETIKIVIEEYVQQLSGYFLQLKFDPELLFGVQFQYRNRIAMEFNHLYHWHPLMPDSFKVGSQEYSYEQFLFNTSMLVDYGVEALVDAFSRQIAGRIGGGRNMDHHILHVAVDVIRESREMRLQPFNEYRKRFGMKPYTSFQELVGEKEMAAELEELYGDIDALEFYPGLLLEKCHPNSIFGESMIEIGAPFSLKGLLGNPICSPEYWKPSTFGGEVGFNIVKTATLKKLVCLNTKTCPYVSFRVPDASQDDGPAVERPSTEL
# Test: Inhibition of COX1
# Settings: not given
row,Compound,INH [µM]
1,O=C(Nc1ccc(CCc2ccc(Cl)c(Cl)c2)cc1)C1=C(O)c2ccccc2S(=O)(=O)N1,> 50

# Target: T2, Prostaglandin E synthase (Homo sapiens, UniProt O14684)
# T2 sequence (O14684 whole entry): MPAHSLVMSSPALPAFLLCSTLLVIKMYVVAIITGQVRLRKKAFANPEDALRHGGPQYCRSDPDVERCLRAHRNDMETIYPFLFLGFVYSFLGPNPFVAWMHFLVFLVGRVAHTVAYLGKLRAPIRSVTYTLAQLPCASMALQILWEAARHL
# Test: Inhibition of human mPGES1 in IL1-beta treated human FF cells assessed as blockade of PGH2 to PGE2 conversion after 50 mins by ELISA
# Type: cell-based
# Settings: not given
# Summary of the method: (§1)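 Human fetal fibroblasts in DMEM/15% FBS at 37 °C, 5% CO2; after 20–24 h, stimulated 20–24 h with 1 ng/mL IL-1β, washed, compound 50 min in serum-free DMEM, then 10 µM arachidonic acid 10 min. PGE2 by ELISA. For PGF2α, SnCl2 added after compound for 10 min before arachidonic acid. IC50 from duplicate data.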
row,Compound,IC50 [µM]
1,O=C(Nc1ccc(-c2ccc(Cl)c(Cl)c2)cc1)C1=C(O)c2ccccc2S(=O)(=O)N1,0.42
2,O=C(Nc1ccc(-c2ccc(Cl)c(Cl)c2)cc1)C1NS(=O)(=O)c2ccccc2C1O (stereo not given),0.67
3,O=C(Nc1ccc(CCc2ccc(Cl)c(Cl)c2)cc1)C1=C(O)c2ccccc2S(=O)(=O)N1,0.46
4,O=C(Nc1ccc(C(=O)c2ccc(Cl)cc2)c(Cl)c1)C1=C(O)c2ccccc2S(=O)(=O)N1,1.14
5,Cc1ccc(-c2ccc(NC(=O)C3=C(O)c4ccccc4S(=O)(=O)N3)cc2)cc1,2.24
6,O=C(Nc1ccccc1CCc1ccc(Cl)c(Cl)c1)C1=C(O)c2ccccc2S(=O)(=O)C1,3.4
7,Cc1cccc(-c2ccc(NC(=O)C3=C(O)c4ccccc4S(=O)(=O)N3)cc2)c1C,6.59

# Target: T3, Prostaglandin G/H synthase 2 (Homo sapiens) (UniProt P35354)
# T3 sequence (whole entry): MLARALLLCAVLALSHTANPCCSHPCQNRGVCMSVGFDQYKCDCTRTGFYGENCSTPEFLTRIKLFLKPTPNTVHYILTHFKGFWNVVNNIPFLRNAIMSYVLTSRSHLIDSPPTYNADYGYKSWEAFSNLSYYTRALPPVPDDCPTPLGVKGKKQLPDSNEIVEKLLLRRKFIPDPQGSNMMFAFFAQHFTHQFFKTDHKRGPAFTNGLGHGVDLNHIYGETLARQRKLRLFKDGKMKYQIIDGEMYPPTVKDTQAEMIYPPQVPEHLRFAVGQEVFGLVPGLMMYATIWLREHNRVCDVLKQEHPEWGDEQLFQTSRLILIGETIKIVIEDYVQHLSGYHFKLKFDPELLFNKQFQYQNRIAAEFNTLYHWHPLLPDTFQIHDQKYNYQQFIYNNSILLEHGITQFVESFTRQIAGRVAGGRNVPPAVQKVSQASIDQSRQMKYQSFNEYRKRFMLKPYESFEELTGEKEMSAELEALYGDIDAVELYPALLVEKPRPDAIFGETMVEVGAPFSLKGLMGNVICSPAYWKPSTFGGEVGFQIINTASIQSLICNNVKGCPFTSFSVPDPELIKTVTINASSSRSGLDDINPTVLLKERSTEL
# Test: Inhibition of COX2
# Settings: not given
row,Compound,INH [µM]
1,O=C(Nc1ccc(CCc2ccc(Cl)c(Cl)c2)cc1)C1=C(O)c2ccccc2S(=O)(=O)N1,> 50

# Target: T1, Prostaglandin G/H synthase 1
# Test: Inhibition of human recombinant COX1
# Settings: not given
row,Compound,IC50 [µM]
1,O=C(Nc1ccc(-c2ccc(Cl)c(Cl)c2)cc1)C1=C(O)c2ccccc2S(=O)(=O)N1,118
2,O=C(Nc1ccc(-c2ccc(Cl)c(Cl)c2)cc1)C1NS(=O)(=O)c2ccccc2C1O (stereo not given),> 50
3,O=C(Nc1ccc(CCc2ccc(Cl)c(Cl)c2)cc1)C1=C(O)c2ccccc2S(=O)(=O)N1,489

# Target: T2, Prostaglandin E synthase
# Test: Inhibition of human mPGES1 in IL-1-beta-stimulated human RASF cells assessed as blockade of PGH2 to PGE2 conversion after 50 mins by ELISA
# Type: cell-based
# Settings: not given
# Summary of the method: (§2)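 RA synovial fibroblasts cultured 3 days in DMEM/10% FBS, then 24 h with 1 ng/mL IL-1β in DMEM/1% FBS. Washed; compound (1% Me2SO final) 50 min, then 10 µM arachidonic acid 10 min at 37 °C. For PGF2α, 2 mg/mL SnCl2 added 40 min after compound. Prostanoids in conditioned media by ELISA.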
row,Compound,IC50 [µM]
1,O=C(Nc1ccc(-c2ccc(Cl)c(Cl)c2)cc1)C1=C(O)c2ccccc2S(=O)(=O)N1,0.5

# Target: T4, Prostaglandin G/H synthase 2 (Homo sapiens, UniProt P35354)
# T4 sequence (P35354 whole entry): T3 sequence (whole entry)
# Test: Inhibition of human COX2 in IL1-beta treated human FF cells assessed as blockade of SnCl2-mediated PGH2 to PGF2alpha conversion after 50 mins by ELISA
# Type: cell-based
# Settings: not given
# Summary of the method: as §1
row,Compound,IC50 [µM]
1,O=C(Nc1ccc(-c2ccc(Cl)c(Cl)c2)cc1)C1=C(O)c2ccccc2S(=O)(=O)N1,> 100
2,O=C(Nc1ccc(-c2ccc(Cl)c(Cl)c2)cc1)C1NS(=O)(=O)c2ccccc2C1O (stereo not given),> 100
3,O=C(Nc1ccc(CCc2ccc(Cl)c(Cl)c2)cc1)C1=C(O)c2ccccc2S(=O)(=O)N1,> 68
4,O=C(Nc1ccc(C(=O)c2ccc(Cl)cc2)c(Cl)c1)C1=C(O)c2ccccc2S(=O)(=O)N1,95.6
5,Cc1ccc(-c2ccc(NC(=O)C3=C(O)c4ccccc4S(=O)(=O)N3)cc2)cc1,> 100
6,O=C(Nc1ccccc1CCc1ccc(Cl)c(Cl)c1)C1=C(O)c2ccccc2S(=O)(=O)C1,> 90
7,Cc1cccc(-c2ccc(NC(=O)C3=C(O)c4ccccc4S(=O)(=O)N3)cc2)c1C,94.7

# Target: T4, Prostaglandin G/H synthase 2
# Test: Inhibition of human recombinant COX2
# Settings: not given
row,Compound,IC50 [µM]
1,O=C(Nc1ccc(-c2ccc(Cl)c(Cl)c2)cc1)C1=C(O)c2ccccc2S(=O)(=O)N1,263
2,O=C(Nc1ccc(-c2ccc(Cl)c(Cl)c2)cc1)C1NS(=O)(=O)c2ccccc2C1O (stereo not given),> 50
3,O=C(Nc1ccc(CCc2ccc(Cl)c(Cl)c2)cc1)C1=C(O)c2ccccc2S(=O)(=O)N1,467

# Target: T5, Prostacyclin synthase (Homo sapiens, UniProt Q16647)
# T5 sequence (Q16647 whole entry): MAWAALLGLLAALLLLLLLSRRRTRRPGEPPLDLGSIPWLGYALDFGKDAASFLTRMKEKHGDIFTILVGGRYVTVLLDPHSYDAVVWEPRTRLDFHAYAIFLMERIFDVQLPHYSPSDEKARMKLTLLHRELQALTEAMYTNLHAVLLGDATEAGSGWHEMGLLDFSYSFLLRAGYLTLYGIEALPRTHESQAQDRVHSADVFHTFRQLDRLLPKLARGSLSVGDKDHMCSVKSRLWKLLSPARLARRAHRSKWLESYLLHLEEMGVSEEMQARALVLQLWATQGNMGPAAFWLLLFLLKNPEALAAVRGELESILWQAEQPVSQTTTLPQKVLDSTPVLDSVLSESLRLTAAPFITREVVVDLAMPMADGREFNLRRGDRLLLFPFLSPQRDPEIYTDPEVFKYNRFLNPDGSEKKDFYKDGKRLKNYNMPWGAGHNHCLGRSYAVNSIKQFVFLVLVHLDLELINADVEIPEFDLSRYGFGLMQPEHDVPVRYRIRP
# Test: Inhibition of human prostacyclin synthase in IL-1-beta-stimulated human RASF cells assessed as PGF1alpha levels after 50 mins by ELISA
# Type: cell-based
# Settings: not given
# Summary of the method: as §2
row,Compound,IC50 [µM]
1,O=C(Nc1ccc(-c2ccc(Cl)c(Cl)c2)cc1)C1=C(O)c2ccccc2S(=O)(=O)N1,> 100

# Target: T4, Prostaglandin G/H synthase 2
# Test: Inhibition of human COX2 in IL-1-beta-stimulated human RASF cells assessed as PGF2alpha levels after 50 mins by ELISA
# Type: cell-based
# Settings: not given
# Summary of the method: as §2
row,Compound,IC50 [µM]
1,O=C(Nc1ccc(-c2ccc(Cl)c(Cl)c2)cc1)C1=C(O)c2ccccc2S(=O)(=O)N1,> 100

# Target: T2, Prostaglandin E synthase
# Test: Inhibition of human mPGES1 assessed as PGE2 level after 41 sec by ELISA
# Settings: not given
# Summary of the method: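 Enzyme in 100 mM potassium phosphate pH 6.2 with 2.5 mM glutathione, compound added in DMSO. Reaction started with PGH2 (final 2 µM), stopped with 2.5 mM FeCl2, diluted 120-fold into ELISA buffer. PGE2 by ELISA against a standard curve. % control set between reference-inhibited and enzyme-only controls; IC50 by 4-parameter log fit of duplicate data.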
row,Compound,IC50 [µM]
1,O=C(Nc1ccc(-c2ccc(Cl)c(Cl)c2)cc1)C1=C(O)c2ccccc2S(=O)(=O)N1,0.016
2,O=C(Nc1ccc(-c2ccc(Cl)c(Cl)c2)cc1)C1NS(=O)(=O)c2ccccc2C1O (stereo not given),0.19
3,O=C(Nc1ccc(CCc2ccc(Cl)c(Cl)c2)cc1)C1=C(O)c2ccccc2S(=O)(=O)N1,0.11
4,O=C(Nc1ccc(C(=O)c2ccc(Cl)cc2)c(Cl)c1)C1=C(O)c2ccccc2S(=O)(=O)N1,0.11
5,Cc1ccc(-c2ccc(NC(=O)C3=C(O)c4ccccc4S(=O)(=O)N3)cc2)cc1,< 0.07
6,O=C(Nc1ccccc1CCc1ccc(Cl)c(Cl)c1)C1=C(O)c2ccccc2S(=O)(=O)C1,1.68
7,Cc1cccc(-c2ccc(NC(=O)C3=C(O)c4ccccc4S(=O)(=O)N3)cc2)c1C,1

# Target: T6, Thromboxane-A synthase (Homo sapiens, UniProt P24557)
# T6 sequence (P24557 whole entry): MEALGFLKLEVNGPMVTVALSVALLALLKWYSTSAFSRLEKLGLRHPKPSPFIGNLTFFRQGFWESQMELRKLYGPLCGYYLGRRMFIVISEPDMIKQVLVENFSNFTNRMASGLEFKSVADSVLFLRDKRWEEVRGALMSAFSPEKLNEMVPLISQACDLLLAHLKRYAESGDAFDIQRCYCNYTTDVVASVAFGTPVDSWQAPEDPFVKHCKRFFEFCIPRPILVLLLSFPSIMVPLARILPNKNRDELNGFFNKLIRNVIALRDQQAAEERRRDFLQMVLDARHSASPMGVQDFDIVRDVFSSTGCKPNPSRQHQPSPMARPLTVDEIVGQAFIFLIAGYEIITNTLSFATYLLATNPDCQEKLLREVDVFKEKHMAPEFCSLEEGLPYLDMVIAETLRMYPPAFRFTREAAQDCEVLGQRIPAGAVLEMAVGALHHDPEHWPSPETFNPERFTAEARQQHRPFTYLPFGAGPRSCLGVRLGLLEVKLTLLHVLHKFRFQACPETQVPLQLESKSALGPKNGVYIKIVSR
# Test: Inhibition of human thromboxane A synthase in IL-1-beta-stimulated human RASF cells assessed as TXB2 levels after 50 mins by ELISA
# Type: cell-based
# Settings: not given
row,Compound,IC50 [µM]
1,O=C(Nc1ccc(-c2ccc(Cl)c(Cl)c2)cc1)C1=C(O)c2ccccc2S(=O)(=O)N1,> 100

# Target: T2, Prostaglandin E synthase
# Test: Inhibition of human mPGES1 in […] assessed as PGE2 level after 24 hrs by ELISA
# Type: tissue-based, Blood
# Settings: in the assay text read “by ELISA” for “after 24 hrs by ELISA”
# Summary of the method: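 Heparinized healthy-donor human whole blood (100 µL/well) mixed with 10⁵ 1483 head-and-neck carcinoma cells, compound 15 min at 37 °C, then 30 µM arachidonic acid 10 min. Centrifuged 930 g 10 min; plasma PGE2 by ELISA.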
row,Compound,IC50 [µM]
1,O=C(Nc1ccc(-c2ccc(Cl)c(Cl)c2)cc1)C1=C(O)c2ccccc2S(=O)(=O)N1,5
